Results as given in ChEMBL document CHEMBL1155751, “Two phenanthraquinones from Dendrobium moniliforme” (J Nat Prod, 2001).
The source made the active and inactive calls. The calls are words filed in the database; no cut-off is given here.

Columns and labels:
Mast cell [1] = test: Secretagogue-induced histamine release in Sprague-Dawley rat peritoneal mast cells at 30 uM treated 3 mins before secretagogue challenge measured after 15 mins
Mast cell [2] = test: Inhibition of secretagogue-induced beta-glucuronidase release in Sprague-Dawley rat peritoneal mast cells at 30 uM treated 3 mins before secretagogue challenge measured after 15 mins
RAW264.7 [3] = test: Antiinflammatory activity in mouse RAW264.7 cells assessed as LPS-induced nitrite levels at 1 uM treated 1 hr before LPS challenge measured after 24 hrs by Griess reaction (Rvb=46.6 +/- 0.4); format: functional
How it was run: (§1)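 RAW 264.7 cells were seeded at 2 × 10^5 cells/well in DMEM with 5% heat-inactivated FBS, penicillin and streptomycin, and left to adhere overnight. Cells got DMSO or compound at 37 °C for 1 h, then 1 µg/mL LPS (E. coli 0111:B4) for 24 h. Medium nitrite was read by Griess (550 nm, NaNO2 standard), TNF-α by ELISA and PGE2 by EIA. Means ± SEM, N = 3-4.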

RAW264.7 [4] = test: Antiinflammatory activity in mouse RAW264.7 cells assessed as inhibition of LPS-induced TNFalpha formation at 1 uM treated 1 hr before LPS challenge measured after 24 hrs by ELISA; format: functional
How it was run: as §1

RAW264.7 [5] = test: Antiinflammatory activity in mouse RAW264.7 cells assessed as inhibition of LPS-induced prostaglandin E2 formation at 1 uM treated 1 hr before LPS challenge measured after 24 hrs by EIA; format: functional
How it was run: as §1

RAW264.7 [6] = test: Cytotoxicity against mouse RAW264.7 cells assessed as LDH release; format: cell-based
N9 [7] = test: Cytotoxicity against mouse N9 cells assessed as LDH release; format: cell-based
Mast cell [8] = test: Inhibition of secretagogue-induced histamine release in Sprague-Dawley rat peritoneal mast cells at 30 uM […] secretagogue challenge measured after 15 mins; format: functional; details: read-out: INH, in the assay text read “3 mins before” for “30 mins before”
How it was run: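 Peritoneal mast cells came from exsanguinated Sprague-Dawley rats by heparinized Tyrode's lavage, purified through 38% BSA, and resuspended at (1-1.5) × 10^6 cells/mL in Tyrode's with 0.1% BSA. Supernatant β-glucuronidase was read at 550 nm (phenolphthalein glucuronide, pH 4.5) and histamine by o-phthaldialdehyde fluorescence at 350/450 nm. Release is % of the Triton X-100 total.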

Neutrophil [9] = test: Inhibition of secretagogue-induced histamine release in rat neutrophils at 30 uM treated 30 mins before secretagogue challenge measured after 15 mins; format: functional, cell-based
Neutrophil [10] = test: Inhibition of secretagogue-induced beta-glucuronidase release in rat neutrophils at 30 uM treated 30 mins before secretagogue challenge measured after 15 mins; format: functional, cell-based
Neutrophil [11] = test: Inhibition of secretagogue-induced superoxide anion generation in rat neutrophils at 30 uM treated 30 mins before secretagogue challenge measured after 15 mins; format: functional, cell-based
N9 [12] = test: Antiinflammatory activity in mouse N9 cells assessed as inhibition of LPS and IFN-gamma-induced TNFalpha formation at 3 uM treated 1 hr before LPS and IFN-gamma challenge measured after 24 hrs by ELISA; details: N9, read-out: INH
N9 [13] = test: Antiinflammatory activity in mouse N9 cells assessed as inhibition of LPS and IFN-gamma-induced nitrite formation at 3 uM treated 1 hr before LPS and IFN-gamma challenge measured after 24 hrs by Griess reaction; details: N9, read-out: INH

Row | Compound | histamine release at 30 µM (Mast cell [1]) [%] | inhibition at 30 µM (Mast cell [2]) [%] | Activity (RAW264.7 [3]) [µM] | inhibition at 1 µM (RAW264.7 [4]) [%] | inhibition at 1 µM (RAW264.7 [5]) [%] | Activity (RAW264.7 [6]) [%] | Activity (N9 [7]) [%] | inhibition at 30 µM (Mast cell [8]) [%] | Activity (Neutrophil [9]) | Activity (Neutrophil [10]) | Activity (Neutrophil [11]) | inhibition at 3 µM (N9 [12]) [%] | inhibition at 3 µM (N9 [13]) [%]
1 | CCN(CC)CCCC(C)Nc1c2ccc(Cl)cc2nc2ccc(OC)cc12 (centres undefined) [QUINACRINE] | 18.4 | 8.7 | – | – | – | – | – | – | – | – | – | – | –
2 | COC1=CC(=O)c2ccc3cc(OC)cc(O)c3c2C1=O [DENBINOBIN] | – | 40 | 40.4 | 62 | 43 | < 10 | < 10 | 39 | inactive | inactive | inactive | 70 | 44
